Results: ChEMBL document CHEMBL5058577, “EUbOPEN Chemogenomics Library 2 (Multiplex)” (2022)

System: U2OS
Assay: Multiplex assay against U2OS
Type: toxicity, cell-based
Conditions: human
Summary of the method: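 Imaging took place on a CQ1 microscope at 37°C and 5% CO2 once compound had been added to live cells stained at seeding with Hoechst33342, BioTracker Green Microtubule Cytoskeleton Dye, MitoTracker Red and Annexin V Alexa Fluor 680. CellPathfinder machine-learning gating classed cells as Hoechst high-intensity objects or normal cells, classed normal cells as having healthy, pyknosed or fragmented nuclei, and classed pyknosed cells as mitotic or apoptotic. Tubulin, mitochondrial-mass and membrane-permeability phenotypes are per cents of the healthy-nucleus cells.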

[1] = 12 h, 1 µM, compound concentration 1 uM, replicate 1
[2] = 12 h, 1 µM, compound concentration 1 uM, replicate 2
[3] = 12 h, 10 µM, compound concentration 10 uM, replicate 1
[4] = 12 h, 10 µM, compound concentration 10 uM, replicate 2
[5] = 24 h, 1 µM, compound concentration 1 uM, replicate 1
[6] = 24 h, 1 µM, compound concentration 1 uM, replicate 2
[7] = 24 h, 10 µM, compound concentration 10 uM, replicate 1
[8] = 24 h, 10 µM, compound concentration 10 uM, replicate 2
[9] = 48 h, 1 µM, compound concentration 1 uM, replicate 1
[10] = 48 h, 1 µM, compound concentration 1 uM, replicate 2
[11] = 48 h, 10 µM, compound concentration 10 uM, replicate 1
[12] = 48 h, 10 µM, compound concentration 10 uM, replicate 2

CCc1nn2c(C)cc(C)nc2c1Cc1ccc(-c2nnc(C3CCNCC3)o2)cc1
Population Apoptotic (%) [1]: 42%
Population Fragmented Nuclei (%) [1]: 28%
Population Healthy Nuclei (%) [1]: 60%
Population Hoechst High Intensity Objects (%) [1]: 3%
Population Membrane Permeable-Phenotype (%) [1]: 12%
Population Mitochondria Different-Phenotype (%) [1]: 10%
Population Mitotic Cells (%) [1]: 57%
Population Normal (%) [1]: 96%
Population Pyknosed Nuclei (%) [1]: 10%
Population Tubulin-Different-Phenotype (%) [1]: 11%
Total Cell Count [1]: 251
Population Apoptotic (%) [2]: 85%
Population Fragmented Nuclei (%) [2]: 9%
Population Healthy Nuclei (%) [2]: 84%
Population Hoechst High Intensity Objects (%) [2]: 2%
Population Membrane Permeable-Phenotype (%) [2]: 14%
Population Mitochondria Different-Phenotype (%) [2]: 17%
Population Mitotic Cells (%) [2]: 14%
Population Normal (%) [2]: 97%
Population Pyknosed Nuclei (%) [2]: 6%
Population Tubulin-Different-Phenotype (%) [2]: 4%
Total Cell Count [2]: 110
Population Apoptotic (%) [3]: 68%
Population Fragmented Nuclei (%) [3]: 24%
Population Healthy Nuclei (%) [3]: 55%
Population Hoechst High Intensity Objects (%) [3]: 5%
Population Membrane Permeable-Phenotype (%) [3]: 26%
Population Mitochondria Different-Phenotype (%) [3]: 43%
Population Mitotic Cells (%) [3]: 31%
Population Normal (%) [3]: 94%
Population Pyknosed Nuclei (%) [3]: 20%
Population Tubulin-Different-Phenotype (%) [3]: 28%
Total Cell Count [3]: 214
Population Apoptotic (%) [4]: 77%
Population Fragmented Nuclei (%) [4]: 8%
Population Healthy Nuclei (%) [4]: 76%
Population Hoechst High Intensity Objects (%) [4]: 2%
Population Membrane Permeable-Phenotype (%) [4]: 30%
Population Mitochondria Different-Phenotype (%) [4]: 62%
Population Mitotic Cells (%) [4]: 22%
Population Normal (%) [4]: 97%
Population Pyknosed Nuclei (%) [4]: 14%
Population Tubulin-Different-Phenotype (%) [4]: 44%
Total Cell Count [4]: 129
Population Apoptotic (%) [5]: 80%
Population Fragmented Nuclei (%) [5]: 26%
Population Healthy Nuclei (%) [5]: 63%
Population Hoechst High Intensity Objects (%) [5]: 2%
Population Membrane Permeable-Phenotype (%) [5]: 4%
Population Mitochondria Different-Phenotype (%) [5]: 6%
Population Mitotic Cells (%) [5]: 20%
Population Normal (%) [5]: 97%
Population Pyknosed Nuclei (%) [5]: 10%
Population Tubulin-Different-Phenotype (%) [5]: 3%
Total Cell Count [5]: 296
Population Apoptotic (%) [6]: 87%
Population Fragmented Nuclei (%) [6]: 13%
Population Healthy Nuclei (%) [6]: 80%
Population Hoechst High Intensity Objects (%) [6]: 3%
Population Membrane Permeable-Phenotype (%) [6]: 7%
Population Mitochondria Different-Phenotype (%) [6]: 12%
Population Mitotic Cells (%) [6]: 12%
Population Normal (%) [6]: 96%
Population Pyknosed Nuclei (%) [6]: 6%
Total Cell Count [6]: 130
Population Apoptotic (%) [7]: 77%
Population Fragmented Nuclei (%) [7]: 24%
Population Healthy Nuclei (%) [7]: 55%
Population Hoechst High Intensity Objects (%) [7]: 3%
Population Membrane Permeable-Phenotype (%) [7]: 9%
Population Mitochondria Different-Phenotype (%) [7]: 40%
Population Mitotic Cells (%) [7]: 22%
Population Normal (%) [7]: 96%
Population Pyknosed Nuclei (%) [7]: 19%
Population Tubulin-Different-Phenotype (%) [7]: 7%
Total Cell Count [7]: 236
Population Apoptotic (%) [8]: 71%
Population Fragmented Nuclei (%) [8]: 15%
Population Healthy Nuclei (%) [8]: 71%
Population Membrane Permeable-Phenotype (%) [8]: 16%
Population Mitochondria Different-Phenotype (%) [8]: 61%
Population Mitotic Cells (%) [8]: 28%
Population Pyknosed Nuclei (%) [8]: 13%
Population Tubulin-Different-Phenotype (%) [8]: 28%
Total Cell Count [8]: 163
Population Apoptotic (%) [9]: 90%
Population Fragmented Nuclei (%) [9]: 17%
Population Healthy Nuclei (%) [9]: 71%
Population Hoechst High Intensity Objects (%) [9]: 2%
Population Membrane Permeable-Phenotype (%) [9]: 6%
Population Mitochondria Different-Phenotype (%) [9]: 2%
Population Mitotic Cells (%) [9]: 10%
Population Normal (%) [9]: 97%
Population Pyknosed Nuclei (%) [9]: 10%
Population Tubulin-Different-Phenotype (%) [9]: 4%
Total Cell Count [9]: 376
Population Apoptotic (%) [10]: 85%
Population Fragmented Nuclei (%) [10]: 12%
Population Healthy Nuclei (%) [10]: 72%
Population Membrane Permeable-Phenotype (%) [10]: 7%
Population Mitochondria Different-Phenotype (%) [10]: 6%
Population Mitotic Cells (%) [10]: 14%
Population Pyknosed Nuclei (%) [10]: 14%
Total Cell Count [10]: 187
Population Apoptotic (%) [11]: 82%
Population Fragmented Nuclei (%) [11]: 24%
Population Healthy Nuclei (%) [11]: 55%
Population Hoechst High Intensity Objects (%) [11]: 2%
Population Membrane Permeable-Phenotype (%) [11]: 10%
Population Mitochondria Different-Phenotype (%) [11]: 29%
Population Mitotic Cells (%) [11]: 17%
Population Normal (%) [11]: 97%
Population Pyknosed Nuclei (%) [11]: 19%
Population Tubulin-Different-Phenotype (%) [11]: 3%
Total Cell Count [11]: 290
Population Apoptotic (%) [12]: 75%
Population Fragmented Nuclei (%) [12]: 12%
Population Healthy Nuclei (%) [12]: 71%
Population Membrane Permeable-Phenotype (%) [12]: 22%
Population Mitochondria Different-Phenotype (%) [12]: 31%
Population Mitotic Cells (%) [12]: 24%
Population Pyknosed Nuclei (%) [12]: 15%
Population Tubulin-Different-Phenotype (%) [12]: 18%
Total Cell Count [12]: 219
